Laboratory results taken from publication PMC8341878 (RSC Chemical Biology, 2020).
Values after ≈ are worked out from the molar mass of the structure shown. Values joined by “and” are separate entries in the source; they are usually repeats but may differ in a detail not shown here. Equal entries are not always repeated. Peptide text beside a SMILES is read from it.

Experiments:
[1] = test system: E. coli D22 strain; experiment: Microdilution broth assay; assay type: cell-based, Escherichia coli
Summary of the method: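 E. coli D22 was grown in Mueller Hinton broth to OD600 0.6–0.8, then diluted so wells held about 2 to 5 × 10^5 cfu per mL with serially diluted peptide in MH broth. Plates were read at 620 nm after 18–24 h at 37 °C. MIC was the lowest concentration with no turbidity increase. For MBC, wells were plated on LB agar; ≥99.9% kill versus inoculum. Duplicates, ≥2 independent experiments.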

[2] = target: ^EcSC (E. coli sliding clamp, DnaN) (Escherichia coli, UniProt P0A988); experiment: ITC, peptide interaction with E. coli sliding clamp; assay type: binding
Summary of the method: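 Recombinant His-tagged E. coli DnaN was expressed in BL21(DE3) pLys (IPTG 0.1 mM, 28 °C overnight), purified by Ni-NTA then Source Q, and exchanged into 10 mM Hepes pH 7.4, 0.15 M NaCl, 3 mM EDTA. Peptide (100 to 400 μM) was injected stepwise into 20 or 30 μM clamp at 30 °C. Peptide-into-buffer controls were subtracted. Each titration was run at least twice; mean ± sd.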

[3] = test system: Mycobacterium smegmatis; details: cited from earlier work
[4] = E. coli D22, decrease of at least 99.9% of cell viability vs inoculum, minimum of 2 independent biological replicates

Chain of ^EcSC (E. coli sliding clamp, DnaN) (P0A988 whole entry): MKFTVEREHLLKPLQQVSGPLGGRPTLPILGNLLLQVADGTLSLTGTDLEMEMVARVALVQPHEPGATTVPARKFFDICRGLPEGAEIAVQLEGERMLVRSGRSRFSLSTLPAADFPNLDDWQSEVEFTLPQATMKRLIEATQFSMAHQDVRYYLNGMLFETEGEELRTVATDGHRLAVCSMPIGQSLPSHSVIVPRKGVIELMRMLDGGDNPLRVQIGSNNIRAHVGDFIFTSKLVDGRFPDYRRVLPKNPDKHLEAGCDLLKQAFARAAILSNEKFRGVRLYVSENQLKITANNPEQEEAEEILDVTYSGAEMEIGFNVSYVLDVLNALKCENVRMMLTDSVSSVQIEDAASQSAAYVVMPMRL

| Compound | MBC ([1]; Escherichia coli, D22STRAIN) [µg/mL] | MIC ([1]; Escherichia coli, D22STRAIN) | MBC [1, 4] [µg/mL] | further results |
| --- | --- | --- | --- | --- |
| CC1(C)S[C@@H]2[C@H](NC(=O)[C@H](N)c3ccccc3)C(=O)N2[C@H]1C(=O)O [Ampicillin] | 16 (≈ 45.8 µM) | 22.9 µM to 45.8 µM and 8 µg/mL to 16 µg/mL | – | – |
| CN(C)[C@@H]1C(O)=C(C(N)=O)C(=O)[C@@]2(O)C(O)=C3C(=O)c4c(O)cccc4[C@@](C)(O)[C@H]3C[C@@H]12 [Tetracycline] | 0.5 (≈ 1.13 µM) | 0.56 µM to 1.12 µM and 0.25 µg/mL to 0.5 µg/mL | – | – |
| CC[C@H](C)[C@H](NC(=O)[C@@H](CCCNC(=N)N)NC(=O)[C@H](CCCNC(=N)N)NC(=O)[C@@H]1CCCN1C(=O)[C@@H]1CCCN1C(=O)[C@H](CCCNC(=N)N)NC(=O)[C@@H]1CCCN1C(=O)[C@H](CCCNC(=N)N)NC(=O)[C@@H]1CCCN1C(=O)[C@H](CC(C)C)NC(=O)[C@H](Cc1ccc(O)cc1)NC(=O)[C@@H]1CCCN1C(=O)[C@@H]1CCCN1C(=O)[C@H](CCCCN)NC(=O)[C@H](CC(=O)O)NC(=O)[C@@H](N)C(C)C)C(=O)N[C@@H](Cc1ccc(O)cc1)C(=O)N[C@@H](CC(N)=O)C(=O)N[C@H](CCCNC(=N)N)C(N)=O [Onc112] (HELM PEPTIDE1{V.D.K.P.P.Y.L.P.R.P.R.P.P.R.[dR].I.Y.N.[dR].[am]}$$$$V2.0) | – | – | 1 (≈ 0.418 µM) | K D ([2]; ITC at 30 °C, R1 buffer 10 mM Hepes pH 7.4, 0.15 M NaCl, 3 mM EDTA, peptide 100-400 μM into SC 20 or 30 μM, means ± sd of at least 2 independent experiments, ni = no specific interaction): ni |
| CC[C@H](C)[C@H](NC(=O)[C@@H](CCCNC(=N)N)NC(=O)[C@H](CCCNC(=N)N)NC(=O)[C@@H]1CCCN1C(=O)[C@@H]1CCCN1C(=O)[C@H](CCCNC(=N)N)NC(=O)[C@@H]1CCCN1C(=O)[C@H](CCCNC(=N)N)NC(=O)[C@@H]1CCCN1C(=O)[C@H](CC(C)C)NC(=O)[C@H](Cc1ccc(O)cc1)NC(=O)[C@@H]1CCCN1C(=O)[C@@H]1CCCN1C(=O)[C@H](CCCCN)NC(=O)[C@H](CC(=O)O)NC(=O)[C@@H](N)C(C)C)C(=O)N[C@@H](Cc1ccc(O)cc1)C(=O)N[C@@H](CC(N)=O)C(=O)N[C@H](CCCNC(=N)N)C(=O)N[C@@H](CC(N)=O)C(=O)NCC(=O)N1CCC[C@H]1C(=O)N[C@@H](CCCNC(=N)N)C(=O)N[C@@H](CCC(N)=O)C(=O)N[C@@H](CC1CCCCC1)C(=O)N[C@@H](CC(=O)O)C(=O)N[C@@H](CC(C)C)C(=O)N[C@@H](Cc1ccccc1)C(=O)O [Onc112-P7] (HELM PEPTIDE1{V.D.K.P.P.Y.L.P.R.P.R.P.P.R.[dR].I.Y.N.[dR].N.G.P.R.Q.[Cha].D.L.F}$$$$V2.0) | – | – | 2 (≈ 0.576 µM) | Kd ([2]; SD): 200 ± 0.1 nM |
| griselimycin | – | – | – | frequency of resistance [3]: 5 × 10^−10 |
| CC[C@H](C)[C@H](NC(=O)[C@@H]1CCCN1C(=O)[C@H](CCCNC(=N)N)NC(=O)[C@@H]1CCCN1C(=O)[C@@H]1CCCN1C(=O)[C@@H](NC(=O)[C@@H]1CCCN1C(=O)[C@H](CCCNC(=N)N)NC(=O)[C@@H]1CCCN1C(=O)[C@H](CC(C)C)NC(=O)[C@H](Cc1ccc(O)cc1)NC(=O)[C@H](CO)NC(=O)CNC(=O)[C@H](CCCCN)NC(=O)[C@H](CC(=O)O)NC(=O)[C@@H](N)C(C)C)[C@@H](C)O)C(=O)N[C@@H](Cc1ccc(O)cc1)C(=O)N[C@@H](CC(N)=O)C(=O)N[C@@H](CCCNC(=N)N)C(=O)N[C@@H](CC(N)=O)C(=O)NCC(=O)N1CCC[C@H]1C(=O)N[C@@H](CCCNC(=N)N)C(=O)N[C@@H](CCC(N)=O)C(=O)N[C@@H](CC1CCCCC1)C(=O)N[C@@H](CC(=O)O)C(=O)N[C@@H](CC(C)C)C(=O)N[C@@H](Cc1ccccc1)C(=O)O [Py-P7] (HELM PEPTIDE1{V.D.K.G.S.Y.L.P.R.P.T.P.P.R.P.I.Y.N.R.N.G.P.R.Q.[Cha].D.L.F}$$$$V2.0) | – | – | 8 (≈ 2.42 µM) | – |
